UBC13 inh – human UBC13 polyubiquitination inhibition | UBC13 polyubiquitin chain formation, TR-FRET | AID 485273 | inhibition, % at 20 µM | hit rate 0.47% among 330,000 | P61088; in the data active = inhibition above about 45%, passing the limit was not always enough
Target sequence (P61088 whole entry, looked up): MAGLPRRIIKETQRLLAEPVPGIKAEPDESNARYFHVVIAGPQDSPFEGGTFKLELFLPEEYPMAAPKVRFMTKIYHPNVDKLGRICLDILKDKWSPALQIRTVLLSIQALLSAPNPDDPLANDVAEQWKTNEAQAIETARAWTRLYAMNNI
Apaf-1 inh – blocks human Apaf-1 apoptosome activity; O14727; reconstituted apoptosome caspase-3 activity, DEVD-Rh110 fluorescence; inhibition, % at 20 µM; hit rate 0.71% among 330,000; AID 489030; active = inhibition of at least 40% at 20 µM;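 note: plate controls were DMSO wells for no effect and DEVD-CHO caspase inhibitor wells for full effect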
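Material: reconstituted apoptosome with Apaf-1, cytochrome c, caspase-9, procaspase-3, dATP; medium: pH 7.5 Hepes buffer with CHAPS, BSA, DTT; also added: cytochrome c and DEVD-Rh110 substrate; timing: 30 min plus 50 min, RT; signal: Rh110 fluorescence intensity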
SENP6 inh – inhibitors of human SENP6 protease; Q9GZR1; Recombinant SENP6 catalytic domain, aminoluciferin luminescence; inhibition, % at 10 µM; hit rate 1.8% among 330,000; AID 2599;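 active = inhibition above about 50% at the single tested dose, limit read from the data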;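 note: plate controls were DMSO wells with enzyme for no effect and DMSO wells lacking enzyme for full effect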
SENP8 block-1 – inhibitors of human SENP8 protease; Q96LD8; inhibition, % at 20 µM; recombinant SENP8, Nedd8 substrate fluorescence; hit rate 0.64% among 360,000; in the data active = inhibition mostly above about 40%, no sharp cut-off; inactive = mostly below about 27%
SENP8 block-2 – inhibitors of human SENP8 protease; Q96LD8; purified SENP8, Z-RLRGG-aminoluciferin cleavage, luminescence; inhibition, % at 10 µM; hit rate 1.2% among 330,000; in the data active = inhibition above about 50%
SENP7 inh – SENP7 protease inhibition; Q9BQF6; recombinant SENP7, Z-RLRGG-aminoluciferin luminescence, 40 min; inhibition, % at 5 µM; hit rate 1.5% among 330,000; AID 434973;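 active = inhibition above about 50% at the single test dose, limit read from the data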;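 note: plate controls were DMSO with enzyme for no effect and no enzyme buffer wells for full effect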
Target sequence (Q9BQF6 706-1050 limits assumed): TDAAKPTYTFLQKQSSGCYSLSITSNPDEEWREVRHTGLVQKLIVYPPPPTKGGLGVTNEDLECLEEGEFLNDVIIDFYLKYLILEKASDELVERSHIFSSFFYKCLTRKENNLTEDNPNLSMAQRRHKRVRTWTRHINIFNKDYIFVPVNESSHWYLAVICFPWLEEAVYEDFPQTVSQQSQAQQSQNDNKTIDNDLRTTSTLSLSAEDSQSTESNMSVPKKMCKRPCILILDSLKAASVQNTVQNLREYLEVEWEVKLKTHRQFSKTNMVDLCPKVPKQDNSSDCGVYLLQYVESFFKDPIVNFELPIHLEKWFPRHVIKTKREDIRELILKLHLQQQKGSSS
SENP8 conf – confirmation of human SENP8 protease inhibitors | Recombinant SENP8, Z-RLRGG-aminoluciferin luminescence, 60 min | inhibition, % at 12.5 µM | shares compounds with SENP7 inh | hit rate 40% among 6,200;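 active = mean inhibition across replicates above about 50%, limit read from the data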
SENP6 confirm – human SENP6 inhibition, confirmed; shares compounds with SENP7 inh; recombinant SENP6, Z-RLRGG-aminoluciferin luminescence; inhibition, % at 12.5 µM; hit rate 58% among 6,200; AID 488915
SENP7 conf – confirmation of human SENP7 protease inhibitors. shares compounds with SENP7 inh. recombinant SENP7, Z-RLRGG-aminoluciferin luminescence, 40 min. inhibition, % at 12.5 µM. hit rate 69% among 6,200. AID 488917
Casp3 SENP sel – inhibits human caspase-3 in SENP selectivity test | shares compounds with SENP7 inh | purified caspase-3, Z-DEVD-aminoluciferin luminescence, 60 min | inhibition, % at 12.5 µM | hit rate 60% among 6,200;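 active = mean inhibition above about 50%, limit read from the data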;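 note: plate controls were enzyme with DMSO for no effect and wells without caspase-3 for full effect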
Luc interf – interferes with luciferase luminescence in SENP counter-screen. shares compounds with SENP7 inh. Pre-incubated SENP8/Z-RLRGG-aminoluciferin, luciferase luminescence interference. inhibition, % at 12.5 µM. hit rate 39% among 6,200. AID 488919;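 active = mean inhibition above about 50% when retested at one dose, limit read from the data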;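 note: plate controls were DMSO wells with completed reaction for no effect and substrate without enzyme for full effect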
Starred values were filed as active, the others as inactive; i = inactive; · = not tested or not shown. In the library only some 3% were active in any assay of this set; here they are far more common.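 Rule for the calls, unless noted: active = mean inhibition above about 50% in the one-dose retest (limit read from the data); inactive = the rest.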

SMILES	UBC13 inh	Apaf-1 inh	SENP6 inh	SENP8 block-1	SENP8 block-2	SENP7 inh	SENP8 conf	SENP6 confirm	SENP7 conf	Casp3 SENP sel	Luc interf
N#Cc1ccc(CN(Nc2ccccc2)c2ccccc2)cc1	·	·	·	13	·	·	·	·	·	·	·
COc1cccc(C#Cc2cnc3c(c2)C(=O)N([C@@H](C)CO)C[C@H](C)[C@H](CN(C)C(=O)C2CCC2)O3)c1	·	·	·	-103	·	·	·	·	·	·	·
CC(=O)Nc1cccc(-c2ccnc3c2CC(C)(C(=O)NCCC(F)(F)F)O3)c1 (centres undefined)	·	·	·	8	·	·	·	·	·	·	·
COc1ccc(-c2nc3c(C)cc(Br)cn3c2Cc2cccc(F)c2)cc1OC	·	·	·	-10	·	·	·	·	·	·	·
COCCn1c(N)c(S(=O)(=O)c2cccs2)c2nc3ccccc3nc21	14	5	20	-325	2	4	·	·	·	·	·
OC(c1cccc(Cl)c1)c1ncc(-c2ccccc2Cl)[nH]1 (centres undefined)	·	·	·	5	·	·	·	·	·	·	·
Cc1ccc(S(=O)(=O)N(C)C)cc1-n1c(SCC(=O)Nc2ccccc2)nc2ccccc2c1=O	-3	23	50*	3	1	8	0	-5	-7	-2	-5
N/C(=N\OC(=O)/C=C/c1ccccc1)c1ccccc1	4	8	90*	9	80*	-2	90*	89*	99*	90*	83*
Cc1nc(/N=C\c2ccc(N(C)C)cc2)sc1C	-28	1	3	0	60*	10	-24	-14	-8	-9	-5
CCC(C)(O)c1cnc(CC(C)C)c(=O)n1O (centres undefined)	·	·	·	6	·	·	·	·	·	·	·
CCN(CC)c1ccc(N=Nc2nn(C)c(C)c2[N+](=O)[O-])cc1	-455	11	78*	38	54*	63*	-17	-7	19	10	-2
CC(C)c1ccc(NC(=O)C2(C)Cc3c(-c4ccc(C(N)=O)cc4)ccnc3O2)cc1 (centres undefined)	·	·	·	4	·	·	·	·	·	·	·
Cc1ccc(-n2nc3c(n2)/C(=N/O)CC/C3=N\O)cc1	3	7	26	-38	66*	78*	8	2	5	2	4
CC(C)N1CCc2c(sc(NC(=O)CN3C(=O)c4ccccc4C3=O)c2C(N)=O)C1	6	-3	-10	-10	9	8	·	·	·	·	·
O=C(Nc1nnc(SCc2ccccc2)s1)c1cccc([N+](=O)[O-])c1	0	5	84*	16	71*	22	68*	66*	83*	53*	44
COc1cccc(C(C)(O)c2nc(-c3ccc(N(C)C)cc3)cs2)c1 (centres undefined)	·	·	·	8	·	·	·	·	·	·	·
O=C(/C=C/Nc1ccc(Oc2ccccc2)cc1)c1ccco1	3	17	95*	-241	95*	98*	32	98*	102*	95*	19
CC1=NN(C(N)=S)C(=O)C1N=Nc1cccc([N+](=O)[O-])c1 (centres undefined)	-5	-3	83*	32	80*	76*	4	5	-2	16	7
CC(=O)Nc1cccc(Oc2ncnc3scc(-c4ccccc4)c23)c1	3	5	-11	11	9	4	·	·	·	·	·
Cn1nc([N+](=O)[O-])nc1N1CCOCC1	-6	6	5	-1	61*	10	-13	5	-3	-4	-3
COC(=O)C[C@@H]1C=C[C@H](NC(=O)Nc2cc(F)ccc2F)[C@@H](CO)O1	·	·	·	23	·	·	·	·	·	·	·
O=C(Nc1ccc2ccccc2n1)c1ccccc1Cl	-5	8	88*	5	89*	95*	94*	94*	102*	94*	33
C(=N\Nc1nc2ccccc2s1)/c1ccco1	-13	-5	93*	-9	83*	90*	82*	82*	97*	83*	72*
O=C1c2ccccc2S(=O)(=O)c2cc(N3CCOCC3)ccc21	-42	16	62*	-141	46	69*	26	20	25	34	18
COc1cc2ccccc2cc1C(=O)Nc1ccccc1Cl	4	13	58*	-46	47	4	72*	72*	91*	·	42
SMILES	UBC13 inh	Apaf-1 inh	SENP6 inh	SENP8 block-1	SENP8 block-2	SENP7 inh	SENP8 conf	SENP6 confirm	SENP7 conf	Casp3 SENP sel	Luc interf
COc1cccc(/C=N/Nc2ncnc(N)c2[N+](=O)[O-])c1OC	-17	3	68*	20	17	72*	38	46	64*	77*	21
COc1ccc2nc(-c3ccc(N)cc3)[nH]c2c1	-29	4	75*	i	54*	83*	68*	61*	91*	86*	74*
CCN(CC)CCNC(=O)c1cc([N+](=O)[O-])c(N(C)C)cc1OC	-10	-12	-2	31	-2	-2	·	·	·	·	·
O=C(NN=C1CCCC1)c1n[nH]c2c1CCCC2	0	-13	68*	16	39	45	58*	68*	87*	90*	51*
Cc1ccc(C(=O)Nc2sc3c(c2C(=O)O)CCCC3)o1	-5	3	89*	-466	91*	75*	95*	94*	101*	96*	92*
N=c1oc2cc(O)ccc2cc1C(=O)Nc1ccc(F)cc1	14	0	96*	-292	92*	98*	91*	94*	100*	84*	62*
Cc1ccccc1N1CCN(c2ccccc2NC(=O)/C=C\C(=O)O)CC1	·	·	·	10	·	·	·	·	·	·	·
COc1ccccc1-n1cc2ccc([N+](=O)[O-])cc2n1	-2	2	31	28	12	9	·	·	·	·	·
COC(=O)[C@@]12C[C@@H](CC(=O)NCc3ccc(C)o3)C(=O)N(Cc3cccc4ccccc34)C1=CCC(C)(C)C2	·	·	·	4	·	·	·	·	·	·	·
O=C(Oc1ccc(OC(=O)N2CCOCC2)cc1)c1ccccc1	4	-8	38	22	26	56*	-20	19	72*	47	-2
CCOc1cc(/C=N/Nc2nnc(C)n2N)ccc1OC(C)=O	-12	1	-8	21	-4	-1	·	·	·	·	·

Screening results from PubChem BioAssay.
